Measurements as given in ChEMBL document CHEMBL2062417, “Biotinylated quercetin as an intrinsic photoaffinity proteomics probe for the identification of quercetin target proteins” (Bioorg Med Chem, 2011).
Calls of active or inactive are those of the source. The rule behind the calls is not given here.

Experiments:
[1] = molecular target: RuvB-like 2 (Homo sapiens) (UniProt Q9Y230); assay: Binding affinity to RUVBL2 in human Jurkat cells at 150 uM followed by UV irradiation for 30 mins with Wood's glass filtered medium pressure mercury arc light prior to cell lysis measured after denaturing wash by LC-MS/MS based pull down assay
Procedure, shortened: (§1)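 Silver-stained bands from cells irradiated before lysis were excised, destained, reduced with 10 mM DTT, alkylated with 50 mM iodoacetamide and digested with trypsin overnight. Peptides were extracted in 1% TFA/50% acetonitrile. Nano-C18 LC used a 2–50% acetonitrile gradient with 0.1% formic acid over 50 min at 260 nL/min, followed by MS/MS identification.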

[2] = molecular target: Heat shock-related 70 kDa protein 2 (Homo sapiens) (UniProt P54652); assay: Binding affinity to HSPA2 in human Jurkat cells at 150 uM followed by UV irradiation for 30 mins with Wood's glass filtered medium pressure mercury arc light after cell lysis measured after denaturing wash by SDS-PAGE based pull down assay
Procedure, shortened: (§2)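 Jurkat cells were grown in RPMI with 10% FBS (about 15×10^6 cells) and treated 2 h with 150 μM BioQ in 3% aqueous DMSO. They were heat-shocked at 43 °C for 30 min, recovered 1 h at 37 °C, and UV-irradiated (320–400 nm, peak 365 nm, 30 min, 4 °C) before or after sonication lysis. Streptavidin-agarose capture ran 1 h. Beads were washed ≥3× with lysis buffer or 2% SDS Tris pH 7.4, boiled, run on 12% SDS-PAGE and silver-stained.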

[3] = molecular target: Casein kinase II (Homo sapiens, UniProt P19784+P67870+P68400); assay: Inhibition of CK2 using RRRADDSDDDDD as substrate after 30 mins by PKLight assay; format: protein-complex assay
[4] = molecular target: T1, Splicing factor 3B subunit 3 (Homo sapiens) (UniProt Q15393); assay: Binding affinity to SF3B3 in human Jurkat cells at 150 uM followed by UV irradiation for 30 mins with Wood's glass filtered medium pressure mercury arc light prior to cell lysis measured after denaturing wash by LC-MS/MS based pull down assay; procedure, shortened: as §1
T1 sequence (whole entry): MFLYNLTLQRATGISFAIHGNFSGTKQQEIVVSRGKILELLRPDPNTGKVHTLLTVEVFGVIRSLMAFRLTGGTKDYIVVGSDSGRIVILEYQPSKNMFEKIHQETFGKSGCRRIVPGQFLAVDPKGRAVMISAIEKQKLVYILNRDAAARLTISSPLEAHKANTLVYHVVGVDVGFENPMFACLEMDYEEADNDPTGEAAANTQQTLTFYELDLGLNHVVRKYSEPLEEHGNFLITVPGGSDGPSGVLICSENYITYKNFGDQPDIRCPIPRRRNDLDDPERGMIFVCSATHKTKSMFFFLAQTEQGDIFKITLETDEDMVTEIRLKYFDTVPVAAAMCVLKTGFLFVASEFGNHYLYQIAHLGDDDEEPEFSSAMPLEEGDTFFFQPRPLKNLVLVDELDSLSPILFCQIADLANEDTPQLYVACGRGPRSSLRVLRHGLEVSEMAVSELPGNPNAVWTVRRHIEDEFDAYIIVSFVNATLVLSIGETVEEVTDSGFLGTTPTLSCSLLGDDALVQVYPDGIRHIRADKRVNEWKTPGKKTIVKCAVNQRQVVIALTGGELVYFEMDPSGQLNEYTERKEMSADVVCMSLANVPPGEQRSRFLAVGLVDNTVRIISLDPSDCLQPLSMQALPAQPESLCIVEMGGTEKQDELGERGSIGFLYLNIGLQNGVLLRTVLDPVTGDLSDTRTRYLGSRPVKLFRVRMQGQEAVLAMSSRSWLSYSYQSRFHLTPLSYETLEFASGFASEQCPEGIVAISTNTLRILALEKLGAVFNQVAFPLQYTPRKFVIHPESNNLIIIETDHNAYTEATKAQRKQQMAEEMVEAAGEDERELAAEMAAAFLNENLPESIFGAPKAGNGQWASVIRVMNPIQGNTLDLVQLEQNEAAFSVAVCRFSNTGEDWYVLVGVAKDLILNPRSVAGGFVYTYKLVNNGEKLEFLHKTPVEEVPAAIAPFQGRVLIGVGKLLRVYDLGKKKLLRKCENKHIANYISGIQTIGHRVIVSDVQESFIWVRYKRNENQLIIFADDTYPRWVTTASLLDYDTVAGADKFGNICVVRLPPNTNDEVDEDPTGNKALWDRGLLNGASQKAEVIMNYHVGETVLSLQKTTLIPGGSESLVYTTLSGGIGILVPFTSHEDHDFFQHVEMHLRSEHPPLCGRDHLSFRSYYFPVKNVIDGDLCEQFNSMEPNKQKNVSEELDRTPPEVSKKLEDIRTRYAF

[5] = molecular target: Actin, cytoplasmic 1 (Homo sapiens) (UniProt P60709); assay: Binding affinity to ACTB in human Jurkat cells at 150 uM followed by UV irradiation for 30 mins with Wood's glass filtered medium pressure mercury arc light after cell lysis measured after denaturing wash by SDS-PAGE based pull down assay; procedure, shortened: as §2
[6] = species: Homo sapiens; assay: Binding affinity to CK2 at 150 uM followed by UV irradiation for 30 mins with Wood's glass filtered medium pressure mercury arc light by silver staining based pull down assay
Procedure, shortened: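 CK2 (17.5–70 nM) was mixed with 150 μM BioQ in 400 μL 10 mM PBS pH 7.2 with protease inhibitors, with or without 10 mM MgCl2 and 2 μM ATP. Samples were irradiated 30 min on ice (320–400 nm, peak 365 nm) or left unirradiated. Capture was on streptavidin agarose for 1 h, with washes in lysis buffer or 2% SDS Tris buffer, then boiling, SDS-PAGE and silver staining.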

[7] = test system: Jurkat; assay: Binding affinity to quercetin binding protein in human Jurkat cells at 150 uM followed by UV irradiation for 30 mins with Wood's glass filtered medium pressure mercury arc light after cell lysis by SDS-PAGE based pull down assay; procedure, shortened: as §2
[8] = molecular target: Heat shock-related 70 kDa protein 2 (Homo sapiens) (UniProt P54652); assay: Binding affinity to HSPA2 in human Jurkat cells at 150 uM followed by UV irradiation for 30 mins with Wood's glass filtered medium pressure mercury arc light prior to cell lysis measured after denaturing wash by LC-MS/MS based pull down assay; procedure, shortened: as §1
[9] = molecular target: Eukaryotic translation initiation factor 3 subunit F (Homo sapiens) (UniProt O00303); assay: Binding affinity to EIF3F in human Jurkat cells at 150 uM followed by UV irradiation for 30 mins with Wood's glass filtered medium pressure mercury arc light prior to cell lysis measured after denaturing wash by LC-MS/MS based pull down assay; procedure, shortened: as §1
[10] = molecular target: Heat shock protein HSP 90-alpha (Homo sapiens) (UniProt P07900); assay: Binding affinity to HSP90AA1 in human Jurkat cells at 150 uM followed by UV irradiation for 30 mins with Wood's glass filtered medium pressure mercury arc light prior to cell lysis measured after denaturing wash by SDS-PAGE based pull down assay; procedure, shortened: as §2
[11] = molecular target: Heat shock-related 70 kDa protein 2 (Homo sapiens) (UniProt P54652); assay: Binding affinity to HSPA2 in human Jurkat cells at 150 uM followed by UV irradiation for 30 mins with Wood's glass filtered medium pressure mercury arc light prior to cell lysis measured after denaturing wash by SDS-PAGE based pull down assay; procedure, shortened: as §2
[12] = molecular target: ATP synthase F(1) complex subunit alpha, mitochondrial (Homo sapiens) (UniProt P25705); assay: Binding affinity to ATP5A1 in human Jurkat cells at 150 uM followed by UV irradiation for 30 mins with Wood's glass filtered medium pressure mercury arc light prior to cell lysis measured after denaturing wash by LC-MS/MS based pull down assay; procedure, shortened: as §1
ATP synthase F(1) complex subunit alpha, mitochondrial (Homo sapiens), sequence (P25705 whole entry, one chain of several): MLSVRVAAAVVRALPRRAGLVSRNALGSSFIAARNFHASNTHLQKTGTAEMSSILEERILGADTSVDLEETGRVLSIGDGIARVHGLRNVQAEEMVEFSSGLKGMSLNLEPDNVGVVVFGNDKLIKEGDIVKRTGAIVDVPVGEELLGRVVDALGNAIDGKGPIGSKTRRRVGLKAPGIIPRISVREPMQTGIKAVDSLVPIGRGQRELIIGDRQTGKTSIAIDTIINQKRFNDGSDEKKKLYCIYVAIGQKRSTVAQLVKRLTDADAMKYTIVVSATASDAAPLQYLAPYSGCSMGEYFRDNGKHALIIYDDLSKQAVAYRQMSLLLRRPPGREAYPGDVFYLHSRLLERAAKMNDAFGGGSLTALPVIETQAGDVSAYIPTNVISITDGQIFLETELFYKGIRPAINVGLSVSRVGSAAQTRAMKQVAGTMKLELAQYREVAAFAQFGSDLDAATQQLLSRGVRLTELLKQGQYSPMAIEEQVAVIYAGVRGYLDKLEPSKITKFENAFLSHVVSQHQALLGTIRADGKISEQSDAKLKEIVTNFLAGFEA

Heat shock-related 70 kDa protein 2 (Homo sapiens), sequence (P54652 whole entry): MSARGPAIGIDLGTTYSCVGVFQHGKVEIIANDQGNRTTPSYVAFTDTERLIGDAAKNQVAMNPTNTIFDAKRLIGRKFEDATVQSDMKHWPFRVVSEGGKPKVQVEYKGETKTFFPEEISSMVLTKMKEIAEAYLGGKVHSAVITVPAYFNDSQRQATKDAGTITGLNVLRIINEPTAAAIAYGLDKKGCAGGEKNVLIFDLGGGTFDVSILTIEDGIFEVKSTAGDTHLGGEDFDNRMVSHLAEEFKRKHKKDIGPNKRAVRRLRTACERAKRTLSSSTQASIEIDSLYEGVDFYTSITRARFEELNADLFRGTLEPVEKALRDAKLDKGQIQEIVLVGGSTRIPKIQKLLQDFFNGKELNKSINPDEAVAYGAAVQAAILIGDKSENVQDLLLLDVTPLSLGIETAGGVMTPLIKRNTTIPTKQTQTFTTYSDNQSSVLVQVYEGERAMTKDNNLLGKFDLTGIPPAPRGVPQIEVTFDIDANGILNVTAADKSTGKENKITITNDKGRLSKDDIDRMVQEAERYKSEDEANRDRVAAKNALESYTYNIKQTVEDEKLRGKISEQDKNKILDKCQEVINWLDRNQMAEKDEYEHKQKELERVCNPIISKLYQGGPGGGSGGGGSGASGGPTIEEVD
Casein kinase II, sequence (P67870 whole entry): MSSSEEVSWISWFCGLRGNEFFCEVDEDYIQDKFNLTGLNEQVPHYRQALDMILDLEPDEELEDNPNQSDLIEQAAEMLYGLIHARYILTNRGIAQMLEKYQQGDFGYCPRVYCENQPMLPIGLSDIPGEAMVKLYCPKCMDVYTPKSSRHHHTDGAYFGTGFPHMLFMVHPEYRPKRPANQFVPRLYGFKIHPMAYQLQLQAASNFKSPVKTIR
Casein kinase II, sequence (P68400 whole entry): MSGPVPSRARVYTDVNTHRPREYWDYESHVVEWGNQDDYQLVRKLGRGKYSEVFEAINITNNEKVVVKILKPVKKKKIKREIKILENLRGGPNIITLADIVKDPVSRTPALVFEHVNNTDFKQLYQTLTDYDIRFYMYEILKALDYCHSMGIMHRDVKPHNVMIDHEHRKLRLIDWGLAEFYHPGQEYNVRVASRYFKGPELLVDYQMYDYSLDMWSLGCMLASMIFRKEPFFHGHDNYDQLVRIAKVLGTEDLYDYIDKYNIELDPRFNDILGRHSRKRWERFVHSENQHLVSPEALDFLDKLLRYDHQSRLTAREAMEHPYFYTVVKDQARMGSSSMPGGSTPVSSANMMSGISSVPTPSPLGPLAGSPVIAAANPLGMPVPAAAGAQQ
Casein kinase II, sequence (P19784 whole entry): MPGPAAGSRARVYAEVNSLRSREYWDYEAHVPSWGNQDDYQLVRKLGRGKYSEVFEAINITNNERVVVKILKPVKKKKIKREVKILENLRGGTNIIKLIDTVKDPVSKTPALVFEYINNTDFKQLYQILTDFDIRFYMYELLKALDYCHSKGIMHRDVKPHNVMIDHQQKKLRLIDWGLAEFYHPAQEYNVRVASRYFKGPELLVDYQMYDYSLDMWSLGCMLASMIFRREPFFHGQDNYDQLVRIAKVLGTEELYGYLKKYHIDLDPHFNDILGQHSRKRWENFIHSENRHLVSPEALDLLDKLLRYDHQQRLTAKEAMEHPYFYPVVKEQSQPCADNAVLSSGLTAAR
RuvB-like 2 (Homo sapiens), sequence (Q9Y230 whole entry): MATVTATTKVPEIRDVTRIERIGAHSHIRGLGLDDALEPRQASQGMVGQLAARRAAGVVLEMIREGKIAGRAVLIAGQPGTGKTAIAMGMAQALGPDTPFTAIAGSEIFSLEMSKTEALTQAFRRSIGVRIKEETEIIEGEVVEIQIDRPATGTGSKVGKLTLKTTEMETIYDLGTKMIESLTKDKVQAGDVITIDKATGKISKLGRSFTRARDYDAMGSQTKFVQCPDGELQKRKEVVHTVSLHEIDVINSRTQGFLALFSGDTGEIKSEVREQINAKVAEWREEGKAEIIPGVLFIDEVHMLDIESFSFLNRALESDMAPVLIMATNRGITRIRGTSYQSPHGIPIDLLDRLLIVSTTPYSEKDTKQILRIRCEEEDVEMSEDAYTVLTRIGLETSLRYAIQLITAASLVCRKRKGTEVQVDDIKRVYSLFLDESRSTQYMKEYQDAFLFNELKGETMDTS
Eukaryotic translation initiation factor 3 subunit F (Homo sapiens), sequence (O00303 whole entry): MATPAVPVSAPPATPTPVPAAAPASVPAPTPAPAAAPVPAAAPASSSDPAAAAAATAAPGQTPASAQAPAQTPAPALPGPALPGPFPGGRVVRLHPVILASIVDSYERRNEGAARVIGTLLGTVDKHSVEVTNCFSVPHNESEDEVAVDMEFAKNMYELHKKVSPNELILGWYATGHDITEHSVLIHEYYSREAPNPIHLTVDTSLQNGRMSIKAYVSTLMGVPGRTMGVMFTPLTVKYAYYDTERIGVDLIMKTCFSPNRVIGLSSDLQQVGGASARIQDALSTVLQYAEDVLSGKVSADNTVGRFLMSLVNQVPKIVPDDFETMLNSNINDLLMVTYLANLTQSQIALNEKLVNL

O=C(CCCC[C@@H]1SC[C@@H]2NC(=O)N[C@@H]21)NCCOCCOCCNC(=O)COc1cc(O)c2c(=O)c(O)c(-c3ccc(O)c(O)c3)oc2c1
Activity [1]: Active
Activity [2]: Active
IC50 [3]: 3.2 µM
Activity [4]: Active
Activity [5]: Active
Activity [6]: inactive
Activity [7]: Active
Activity [8]: Active
Activity [9]: Active
Activity [10]: Active
Activity [11]: Active
Activity [12]: Active
